Results taken from ChEMBL document CHEMBL3596120, “Discovery of natural alkaloid bouchardatine as a novel inhibitor of adipogenesis/lipogenesis in 3T3-L1 adipocytes” (Bioorg Med Chem, 2015).
Calls of active or inactive are those of the source. The rule behind the calls is not given here.

Experiments:
[1] = Reduction in SCD1 protein expression in mouse 3T3L1 cells at 0.2 mM after 3 days by Western blot method; format: functional, cell-based; conditions: 3T3-L1
How it was run: (§1)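 3T3-L1 preadipocytes grown in DMEM with 10% FBS at 37 °C under 5% CO2. Differentiation starts 2 days post-confluence (day 0) with IBMX, 100 ng/mL dexamethasone and insulin for 3 d, then insulin in 10% FBS/DMEM for 3 d, then basic medium for 3 d. Compound is added on day 0 and renewed at day 3. Vehicle control receives the same volume of DMSO.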

3T3-L1 [2] = assay: Activation of AMPK in mouse 3T3L1 cells assessed as increase in ACC Ser79 phosphorylation at 0.2 mM after 9 days by Western blot method; format: cell-based
How it was run: (§2)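 Mouse 3T3-L1 cells taken through the differentiation protocol, with compound or DMSO vehicle given from day 0 and renewed at day 3. Cells lysed on ice for 0.5 h in RIPA with PMSF, Na3VO4, NaF and protease inhibitors, then centrifuged at 12,000g. Lysates run on 12% SDS-PAGE and transferred to PVDF. Blots probed overnight at 4 °C and detected with HRP secondary. Bands quantified by optical density against GAPDH. Three independent experiments.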

[3] = Reduction in FAS protein expression in mouse 3T3L1 cells at 0.2 mM after 3 days by Western blot method; format: functional, cell-based; conditions: 3T3-L1; how it was run: as §1
3T3-L1 [4] = assay: Inhibition of adipogenesis in mouse 3T3L1 cells assessed as reduction in triglyceride content at 0.2 mM by colorimetric assay; format: functional, cell-based
[5] = Reduction in PPARgamma protein expression in mouse 3T3L1 cells at 0.2 mM after 3 days by Western blot method; format: functional, cell-based; conditions: 3T3-L1; how it was run: as §1
[6] = Reduction in SREBP-1c protein expression in mouse 3T3L1 cells at 0.2 mM after 3 days by Western blot method; format: functional, cell-based; conditions: 3T3-L1; how it was run: as §1
3T3-L1 [7] = assay: Effect on in AMPKalpha protein expression in mouse 3T3L1 cells at 25 uM after 0.5 to 4 hrs by Western blot method; format: functional, cell-based
[8] = Reduction in C/EBPalpha protein expression in mouse 3T3L1 cells at 0.2 mM after 3 days by Western blot method; format: functional, cell-based; conditions: 3T3-L1; how it was run: as §2
3T3-L1 [9] = assay: Increase in AMPKalpha Thr172 phosphorylation in mouse 3T3L1 cells at 0.2 mM after 9 days by Western blot method; format: cell-based; how it was run: as §2

## NC(=O)c1ncn([C@@H]2O[C@H](CO)[C@@H](O)[C@H]2O)c1N
[1]
  Activity: Active
3T3-L1 [2]
  Activity: Active
[3]
  Activity: Active
3T3-L1 [4]
  Activity: Active
[5]
  Activity: Active
[6]
  Activity: Active
3T3-L1 [7]
  Activity: inactive
[8]
  Activity: Active
3T3-L1 [9]
  Activity: Active
